Source: PubChem BioAssay
STAT1 activator: STAT1 signaling activation; NIH 3T3 STAT1-luciferase reporter, IFN-gamma, luminescence; 100% = IFN-gamma alone, no compound; activation (% of control), % at 5.5 µM; 200,000 compounds, 2.6% hits; AID 932;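 active means activation above the screen-wide mean activation plus 3 SD, cut at about 130% in these data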
FLuc inhib CS: Photinus pyralis luciferase inhibition counter-screen; AID 1006; inhibition, % at 10 µM; P08659; ATPLite firefly luciferase biochemical luminescence, 10 min; 200,000 compounds, 1.5% hits;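 active means inhibition above about 50% when tested at 10 µM, limit read from the data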
Target sequence (P08659 whole entry, looked up): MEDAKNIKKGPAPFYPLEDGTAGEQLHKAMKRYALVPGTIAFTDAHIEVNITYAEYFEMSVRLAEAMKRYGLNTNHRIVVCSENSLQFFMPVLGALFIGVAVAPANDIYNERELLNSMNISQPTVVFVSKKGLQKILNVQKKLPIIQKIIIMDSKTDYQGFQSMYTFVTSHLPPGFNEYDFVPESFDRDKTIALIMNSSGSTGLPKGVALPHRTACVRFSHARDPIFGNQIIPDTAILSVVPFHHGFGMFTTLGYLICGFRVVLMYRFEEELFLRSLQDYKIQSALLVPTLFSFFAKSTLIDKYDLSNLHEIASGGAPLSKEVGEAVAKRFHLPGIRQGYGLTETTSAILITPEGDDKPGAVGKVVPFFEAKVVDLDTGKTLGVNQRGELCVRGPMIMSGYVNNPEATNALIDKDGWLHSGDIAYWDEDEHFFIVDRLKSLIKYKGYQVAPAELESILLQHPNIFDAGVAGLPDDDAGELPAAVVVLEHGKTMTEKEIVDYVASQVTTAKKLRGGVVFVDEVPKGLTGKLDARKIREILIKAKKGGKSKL
STAT3 activator: STAT3 signaling activation; U3A cells, IL-6 STAT3-luciferase reporter, luminescence; 100% = signal with IL-6 EC80 alone; activation (% of control), % at 5.6 µM; 190,000 compounds, 0.91% hits;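 active means activation above the screen-wide mean of compound activation plus 3 SD, cut at about 130% in these data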
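Material: STAT1-lacking human U3A cells, STAT3 luciferase reporter | Benchmarks: IL-6-only wells as 100% reference | Probe or stimulus: IL-6 (33 ng/mL) | Timing: Compound 1 h, then IL-6 6 h at 37 °C | Detection: Luminescence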
STAT1 blocker: inhibitors of IFN-gamma induced STAT1 signaling; NIH 3T3 STAT1-luciferase reporter, luminescence; inhibition, % at 5.5 µM; 200,000 compounds, 0.35% hits; AID 920;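 active means inhibition above a set limit, the mean inhibition across all tested compounds plus 3 SD, cut at about 34% in these data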
FLuc stim CS: affects firefly luciferase, flagging false hits in luciferase stimulation screens | ATPlite luciferase biochemical, luminescence, 10 min; 0 = ATP-free wells, 1 = DMSO control | activation factor at 10 µM | 200,000 tested, under 10 active;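 active means luciferase activation factor, scaled between plate controls, of at least 2 with compound at 10 µM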
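System: luciferase plus luciferin reagent, cell-free; medium: PBS as buffer for the ATP substrate; dosing: test compounds dosed from 2 mM stocks in 100% DMSO; timing: 10 min post-reagent at room temperature; measured by: luminescence measurement of luciferase light output; evaluation: luciferase activation, seen as luminescence increase over controls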
STAT3 inh: STAT3 signaling inhibition; U3A cells, IL-6 STAT3-luciferase reporter, luminescence; host cell line lacks STAT1; inhibition, % at 5.5 µM; 190,000 compounds, 0.89% hits; AID 862;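 active means inhibition above the mean inhibition across all screened compounds plus 3 SD, cut at about 44% in these data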
A number is an active result. Shown are actives, neighbours in structure and some others; about 4.9% of the full set was active somewhere.

What do the screens show for `O=C(c1ccc(S(=O)(=O)NCC2CCCO2)cc1)N1CCc2ccccc21` (stereo not drawn)?
STAT1 activator: inactive; FLuc inhib CS: inactive; STAT3 activator: inactive; STAT1 blocker: inactive; FLuc stim CS: inactive; STAT3 inh: inactive

How did CCOC(=O)c1c(NC(=O)CSc2nc3cccnc3n2C)sc(C(C)=O)c1C do in these assays?
STAT1 activator: inactive; FLuc inhib CS: inactive; STAT3 activator: inactive; STAT1 blocker: inactive; FLuc stim CS: inactive; STAT3 inh: inactive

How did O=C(COc1ccccc1F)N/N=C1\CCCc2ccccc21 do in these assays?
STAT1 activator: 138.9; FLuc inhib CS: inactive; STAT3 activator: inactive; STAT1 blocker: inactive; FLuc stim CS: inactive; STAT3 inh: inactive

How did O=C(O)c1ccc(NC(=O)c2cn(-c3ccccc3)nc2-c2ccccc2)cc1 do in these assays?
STAT1 activator: 146; FLuc inhib CS: inactive; STAT3 activator: inactive; STAT1 blocker: inactive; FLuc stim CS: inactive; STAT3 inh: inactive

Results for COc1nc(-c2ccccc2)nnc1-c1ccccc1 ?
STAT1 activator: 155.6; FLuc inhib CS: inactive; STAT3 activator: 153.0; STAT1 blocker: inactive; FLuc stim CS: inactive; STAT3 inh: inactive

What do the screens show for `CCOc1ccc(N(CC(=O)NCC2CCCO2)C(=O)CCC(=O)Nc2nccs2)cc1` (stereo not drawn)?
STAT1 activator: inactive; FLuc inhib CS: inactive; STAT3 activator: inactive; STAT1 blocker: inactive; FLuc stim CS: inactive; STAT3 inh: inactive

What do the screens show for `c1ccc(-c2noc(-c3ccc4ccccc4c3)n2)nc1`?
STAT1 activator: inactive; FLuc inhib CS: 96.5; STAT3 activator: inactive; STAT1 blocker: 88.4; FLuc stim CS: inactive; STAT3 inh: 112.6

What do the screens show for `CC(=O)/C(=N\Nc1ccccc1)Sc1cccc2cccnc12`?
STAT1 activator: inactive; FLuc inhib CS: inactive; STAT3 activator: inactive; STAT1 blocker: inactive; FLuc stim CS: inactive; STAT3 inh: inactive

Results for Cc1ccc2nc(C)/c(=N\O)c(C)nc2c1 ?
STAT1 activator: 137.1; FLuc inhib CS: inactive; STAT3 activator: inactive; STAT1 blocker: inactive; FLuc stim CS: inactive; STAT3 inh: inactive

Results for Cc1ccc(NC(=S)N/C(=N/S(=O)(=O)c2ccccc2)c2ccccc2)cc1 ?
STAT1 activator: 142.6; FLuc inhib CS: inactive; STAT3 activator: inactive; STAT1 blocker: inactive; FLuc stim CS: inactive; STAT3 inh: inactive

How did N/C(=N\OC(=O)c1ccc([N+](=O)[O-])cc1)c1cccnc1 do in these assays?
STAT1 activator: inactive; FLuc inhib CS: 94.2; STAT3 activator: inactive; STAT1 blocker: inactive; FLuc stim CS: inactive; STAT3 inh: inactive

Results for Cc1cc(C)c(S(=O)(=O)N2CCCOC2CNC(=O)C(=O)NCCc2c[nH]c3ccccc23)c(C)c1 (stereo not drawn) ?
STAT1 activator: inactive; FLuc inhib CS: inactive; STAT3 activator: inactive; STAT1 blocker: inactive; FLuc stim CS: inactive; STAT3 inh: inactive

What do the screens show for `O=c1c2c(nc3cc(-c4ccccc4Cl)[nH]n13)CCS2`?
STAT1 activator: inactive; FLuc inhib CS: 73.9; STAT3 activator: inactive; STAT1 blocker: inactive; FLuc stim CS: inactive; STAT3 inh: inactive

How did CCCN(CCC)C(=O)C1CC(=O)OC12CCCCC2 (stereo not drawn) do in these assays?
STAT1 activator: inactive; FLuc inhib CS: inactive; STAT3 activator: inactive; STAT1 blocker: inactive; FLuc stim CS: inactive; STAT3 inh: inactive

How did COc1ccc(OC)c(Cc2nnc(CCC(=O)N3CCCCC3c3nccs3)o2)c1 (stereo not drawn) do in these assays?
STAT1 activator: 134.4; FLuc inhib CS: inactive; STAT3 activator: inactive; STAT1 blocker: inactive; FLuc stim CS: inactive; STAT3 inh: inactive

What do the screens show for `COc1ccc(CN2CCNC(=O)C2CC(=O)N2CCCCO2)cc1OC` (stereo not drawn)?
STAT1 activator: inactive; FLuc inhib CS: inactive; STAT3 activator: inactive; STAT1 blocker: inactive; FLuc stim CS: inactive; STAT3 inh: inactive

What do the screens show for `CSc1ccccc1NC(=O)Nc1ccc(Cl)cc1`?
STAT1 activator: inactive; FLuc inhib CS: inactive; STAT3 activator: inactive; STAT1 blocker: inactive; FLuc stim CS: inactive; STAT3 inh: inactive

What do the screens show for `O=C(COC(=O)c1cc(-c2ccc(F)cc2)nc2ccccc12)NCC1CCCO1` (stereo not drawn)?
STAT1 activator: inactive; FLuc inhib CS: inactive; STAT3 activator: inactive; STAT1 blocker: inactive; FLuc stim CS: inactive; STAT3 inh: inactive

Results for CN(c1cccc(NC(=O)c2ccc(Cl)c(S(=O)(=O)Nc3ccccc3)c2)c1)S(C)(=O)=O ?
STAT1 activator: inactive; FLuc inhib CS: inactive; STAT3 activator: inactive; STAT1 blocker: 45.1; FLuc stim CS: inactive; STAT3 inh: inactive
